# According to ChEMBL document CHEMBL3616442, “Unconventional Knoevenagel-type indoles: Synthesis and cell-based studies for the identification of pro-apoptotic agents” (Eur J Med Chem, 2015):
# Legend:
# [1] = Growth inhibition of human LOXIMVI cells after 48 hrs by sulforhodamine B assay; type: functional; conditions: LOX IMVI
# In short: (§1)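 NCI 60-cell-line screen. Compounds tested at five 10-fold dilutions from 10^-4 to 10^-8 M. Cells exposed for the last 48 h of a 72 h incubation, growth estimated by sulforhodamine B protein assay. GI50 is the concentration giving 50% growth inhibition. Values beyond the tested range are expressed as greater or lesser than the extreme concentration.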
# [2] = Growth inhibition of human MOLT4 cells after 48 hrs by sulforhodamine B assay; type: functional; conditions: MOLT-4, 48 h; in short: as §1
# MT4 = assay: Antiproliferative activity against human MT4 cells after 96 hrs by MTT assay; type: functional, cell-based; conditions: MT4, 96 h
# In short: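 Exponentially growing MT-4 cells (CD4+ human T-cells carrying integrated HTLV-1 genome), seeded at 1×10^5 cells/mL in RPMI-1640 with 10% FCS and antibiotics. Serial dilutions of compound (DMSO stock 100 mM, diluted in medium), 37 °C, 5% CO₂, 96 h. Viability read by MTT. 50% inhibition versus untreated controls by linear regression. Mean ± SD of three independent determinations.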
# TK-10 = assay: Growth inhibition of human TK10 cells after 48 hrs by sulforhodamine B assay; type: functional; conditions: TK-10, 48 h
# KM12 = assay: Growth inhibition of human KM12 cells after 48 hrs by sulforhodamine B assay; type: functional; conditions: KM12, 48 h; in short: as §1
# [3] = Growth inhibition of human SF539 cells after 48 hrs by sulforhodamine B assay; type: functional; conditions: SF-539, 48 h
# SK-MEL-2 = assay: Growth inhibition of human SK-MEL-2 cells after 48 hrs by sulforhodamine B assay; type: functional; conditions: SK-MEL-2, 48 h
# NCI-H226 = assay: Growth inhibition of human NCI-H226 cells after 48 hrs by sulforhodamine B assay; type: functional; conditions: NCI-H226, 48 h; in short: as §1
# [4] = Growth inhibition of human Hs 578T cells after 48 hrs by sulforhodamine B assay; type: functional; in short: as §1
# HCT-15 = assay: Growth inhibition of human HCT15 cells after 48 hrs by sulforhodamine B assay; type: functional; conditions: HCT-15, 48 h; in short: as §1
# HL-60(TB) = assay: Growth inhibition of human HL-60(TB) cells after 48 hrs by sulforhodamine B assay; type: functional; conditions: HL-60, 48 h
# In short: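 NCI 60-cell-line screen, HL-60(TB) included. Compound given at five 10-fold dilutions from 10^-4 to 10^-8 M. Cells exposed for the last 48 h of a 72 h incubation. Growth or viability estimated by sulforhodamine B protein assay. GI50 is the concentration giving 50% growth inhibition. Values outside the tested range are reported as greater or less than the highest or lowest concentration.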
# [5] = Growth inhibition of human EKVX cells after 48 hrs by sulforhodamine B assay; type: functional; in short: as §1
# Malme-3M = assay: Growth inhibition of human MALME-3M cells after 48 hrs by sulforhodamine B assay; type: functional; in short: as §1
# SK-MEL-28 = assay: Growth inhibition of human SK-MEL-28 cells after 48 hrs by sulforhodamine B assay; type: functional; conditions: SK-MEL-28, 48 h
# NCI-H460 = assay: Growth inhibition of human NCI-H460 cells after 48 hrs by sulforhodamine B assay; type: functional; conditions: NCI-H460, 48 h; in short: as §1
# [6] = Growth inhibition of human RXF393 cells after 48 hrs by sulforhodamine B assay; type: functional; conditions: RXF 393, 48 h
# MDA-MB-468 = assay: Growth inhibition of human MDA-MB-468 cells after 48 hrs by sulforhodamine B assay; type: functional; conditions: MDA-MB-468, 48 h; in short: as §1
# SNB-19 = assay: Growth inhibition of human SNB19 cells after 48 hrs by sulforhodamine B assay; type: functional; conditions: SNB-19, 48 h
# U-251 = assay: Growth inhibition of human U251 cells after 48 hrs by sulforhodamine B assay; type: functional; conditions: U-251, 48 h
# K562 = assay: Growth inhibition of human K562 cells after 48 hrs by sulforhodamine B assay; type: functional; conditions: K562, 48 h; in short: as §1
# UO-31 = assay: Growth inhibition of human UO31 cells after 48 hrs by sulforhodamine B assay; type: functional; conditions: UO-31, 48 h
# [7] = Growth inhibition of human BT549 cells after 48 hrs by sulforhodamine B assay; type: functional; conditions: BT-549, 48 h; in short: as §1
# UACC-257 = assay: Growth inhibition of human UACC257 cells after 48 hrs by sulforhodamine B assay; type: functional; conditions: UACC-257, 48 h
# A498 = assay: Growth inhibition of human A498 cells after 48 hrs by sulforhodamine B assay; type: functional; conditions: A498, 48 h; in short: as §1
# [8] = Growth inhibition of human NCI-ADR-RES cells after 48 hrs by sulforhodamine B assay; type: functional; in short: as §1
# HT-29 = assay: Growth inhibition of human HT-29 cells after 48 hrs by sulforhodamine B assay; type: functional; conditions: HT-29, 48 h; in short: as §1
# UACC-62 = assay: Growth inhibition of human UACC62 cells after 48 hrs by sulforhodamine B assay; type: functional; conditions: UACC-62, 48 h
# NCI-H23 = assay: Growth inhibition of human NCI-H23 cells after 48 hrs by sulforhodamine B assay; type: functional; conditions: NCI-H23, 48 h; in short: as §1
# HCT-116 = assay: Growth inhibition of human HCT116 cells after 48 hrs by sulforhodamine B assay; type: functional; conditions: HCT-116, 48 h; in short: as §1
# OVCAR-5 = assay: Growth inhibition of human OVCAR5 cells after 48 hrs by sulforhodamine B assay; type: functional; conditions: OVCAR-5, 48 h
# MCF7 = assay: Growth inhibition of human MCF7 cells after 48 hrs by sulforhodamine B assay; type: functional; conditions: MCF7, 48 h; in short: as §1
# NCI-H322M = assay: Growth inhibition of human NCI-H322M cells after 48 hrs by sulforhodamine B assay; type: functional; in short: as §1
# SK-MEL-5 = assay: Growth inhibition of human SK-MEL-5 cells after 48 hrs by sulforhodamine B assay; type: functional; conditions: SK-MEL-5, 48 h
# OVCAR-4 = assay: Growth inhibition of human OVCAR4 cells after 48 hrs by sulforhodamine B assay; type: functional; conditions: OVCAR-4, 48 h; in short: as §1
# DU-145 = assay: Growth inhibition of human DU145 cells after 48 hrs by sulforhodamine B assay; type: functional; conditions: DU-145, 48 h; in short: as §1
# ACHN = assay: Growth inhibition of human ACHN cells after 48 hrs by sulforhodamine B assay; type: functional; in short: as §1
# OVCAR-8 = assay: Growth inhibition of human OVCAR8 cells after 48 hrs by sulforhodamine B assay; type: functional; conditions: OVCAR-8, 48 h
# SNB-75 = assay: Growth inhibition of human SNB75 cells after 48 hrs by sulforhodamine B assay; type: functional; conditions: SNB-75, 48 h
# SW-620 = assay: Growth inhibition of human SW620 cells after 48 hrs by sulforhodamine B assay; type: functional; conditions: SW-620, 48 h
# A549 = assay: Growth inhibition of human A549 cells after 48 hrs by sulforhodamine B assay; type: functional; conditions: A549, 48 h; in short: as §1
# [9] = Growth inhibition of human HCC2998 cells after 48 hrs by sulforhodamine B assay; type: functional; conditions: HCC 2998, 48 h; in short: as §1
# OVCAR-3 = assay: Growth inhibition of human OVCAR3 cells after 48 hrs by sulforhodamine B assay; type: functional; conditions: OVCAR-3, 48 h; in short: as §1
# [10] = Growth inhibition of human HOP92 cells after 48 hrs by sulforhodamine B assay; type: functional; conditions: HOP-92, 48 h; in short: as §1
smiles,measurement,setting,value
COc1ccc(-c2[nH]c3ccccc3c2C=C(C#N)C#N)cc1,GI50,[1],1800 nM
same,GI50,[2],578 nM
same,EC50,MT4,300 nM
same,GI50,TK-10,925 nM
same,GI50,KM12,374 nM
same,GI50,[3],263 nM
same,GI50,SK-MEL-2,763 nM
same,GI50,NCI-H226,1100 nM
same,GI50,[4],241 nM
same,GI50,HCT-15,593 nM
same,GI50,HL-60(TB),271 nM
same,GI50,[5],656 nM
same,GI50,Malme-3M,874 nM
same,GI50,SK-MEL-28,1200 nM
same,GI50,NCI-H460,359 nM
same,GI50,[6],518 nM
same,GI50,MDA-MB-468,418 nM
same,GI50,SNB-19,1800 nM
same,GI50,U-251,483 nM
same,GI50,K562,343 nM
same,GI50,UO-31,2800 nM
same,GI50,[7],769 nM
same,GI50,UACC-257,424 nM
same,GI50,A498,458 nM
same,GI50,[8],343 nM
same,GI50,HT-29,354 nM
same,GI50,UACC-62,357 nM
same,GI50,NCI-H23,600 nM
same,GI50,HCT-116,411 nM
same,GI50,OVCAR-5,1800 nM
same,GI50,MCF7,347 nM
same,GI50,NCI-H322M,490 nM
same,GI50,SK-MEL-5,350 nM
same,GI50,OVCAR-4,798 nM
same,GI50,DU-145,484 nM
same,GI50,ACHN,2300 nM
same,GI50,OVCAR-8,1200 nM
same,GI50,SNB-75,418 nM
same,GI50,SW-620,440 nM
same,GI50,A549,700 nM
same,GI50,[9],751 nM
same,GI50,OVCAR-3,265 nM
same,GI50,[10],1200 nM
CC(=O)/C(=C\c1c(-c2ccccc2)[nH]c2ccccc12)S(C)(=O)=O,GI50,[1],3400 nM
same,GI50,[2],4400 nM
same,EC50,MT4,500 nM
same,GI50,TK-10,13500 nM
same,GI50,KM12,2100 nM
same,GI50,[3],1900 nM
same,GI50,SK-MEL-2,8600 nM
same,GI50,NCI-H226,27100 nM
same,GI50,[4],1600 nM
same,GI50,HCT-15,2000 nM
same,GI50,HL-60(TB),2600 nM
same,GI50,[5],6400 nM
same,GI50,Malme-3M,4800 nM
same,GI50,SK-MEL-28,3300 nM
same,GI50,NCI-H460,2800 nM
same,GI50,[6],2600 nM
same,GI50,MDA-MB-468,1800 nM
same,GI50,SNB-19,3400 nM
same,GI50,U-251,2900 nM
same,GI50,K562,679 nM
same,GI50,UO-31,5800 nM
same,GI50,[7],2400 nM
same,GI50,UACC-257,43800 nM
same,GI50,A498,3900 nM
same,GI50,[8],2100 nM
same,GI50,HT-29,1600 nM
same,GI50,UACC-62,3200 nM
same,GI50,NCI-H23,4000 nM
same,GI50,HCT-116,2900 nM
same,GI50,OVCAR-5,16100 nM
same,GI50,MCF7,2700 nM
same,GI50,NCI-H322M,9600 nM
same,GI50,SK-MEL-5,1900 nM
same,GI50,OVCAR-4,3800 nM
same,GI50,DU-145,3500 nM
same,GI50,ACHN,5800 nM
same,GI50,OVCAR-8,5200 nM
same,GI50,SNB-75,1500 nM
same,GI50,SW-620,2100 nM
same,GI50,A549,7300 nM
same,GI50,[9],8000 nM
same,GI50,OVCAR-3,2300 nM
same,GI50,[10],3800 nM
CCOC(=O)C(=Cc1c(-c2ccccc2)[nH]c2ccccc12)C(=O)OCC,GI50,[1],5600 nM
same,GI50,[2],3900 nM
same,EC50,MT4,2300 nM
same,GI50,TK-10,13600 nM
same,GI50,KM12,3500 nM
same,GI50,[3],14500 nM
same,GI50,SK-MEL-2,4700 nM
same,GI50,NCI-H226,11400 nM
same,GI50,[4],3800 nM
same,GI50,HCT-15,4100 nM
same,GI50,HL-60(TB),4400 nM
same,GI50,[5],12400 nM
same,GI50,Malme-3M,8900 nM
same,GI50,SK-MEL-28,7700 nM
same,GI50,NCI-H460,3800 nM
same,GI50,[6],3700 nM
same,GI50,MDA-MB-468,3100 nM
same,GI50,SNB-19,23900 nM
same,GI50,U-251,4900 nM
same,GI50,K562,3600 nM
same,GI50,UO-31,4000 nM
same,GI50,[7],5300 nM
same,GI50,UACC-257,7500 nM
same,GI50,A498,16900 nM
same,GI50,[8],2900 nM
same,GI50,HT-29,4600 nM
same,GI50,UACC-62,4600 nM
same,GI50,NCI-H23,2900 nM
same,GI50,HCT-116,4300 nM
same,GI50,OVCAR-5,18500 nM
same,GI50,MCF7,4500 nM
same,GI50,NCI-H322M,12700 nM
same,GI50,SK-MEL-5,3800 nM
same,GI50,OVCAR-4,10500 nM
same,GI50,DU-145,9700 nM
same,GI50,ACHN,4400 nM
same,GI50,OVCAR-8,4100 nM
same,GI50,SNB-75,7000 nM
same,GI50,SW-620,5600 nM
same,GI50,A549,6400 nM
same,GI50,[9],10100 nM
same,GI50,OVCAR-3,4200 nM
same,GI50,[10],8800 nM
